Assay results of several laboratories.
Protocols differ between the studies behind these lines.
Target: Serine/threonine-protein kinase tousled-like 2 (TLK2, Homo sapiens, UniProt Q86UE8)

Compound | assay | setting | remaining binding
N[C@@H]1CCN(c2nccc(-c3cnn4ncccc34)n2)C1 | binding | 1 µM | 100%
O=C(N[C@H]1CCCCC/C=C\C2C[C@@]2(C(=O)O)NC(=O)[C@@H]2C[C@@H](Oc3ccncc3)CN2C1=O)OC1CCCC1 (stereo partly drawn) | cell-free assay, competition with immobilised ligand | 1 µM | 100%
COc1cnc(Nc2cccc(S(N)(=O)=O)c2)nc1N1CCN(c2ccccc2)CC1 | binding, competition with immobilised ligand | 1 µM | 96%
FC(F)(F)Oc1cccc(-c2cnc3ccc(-c4ccncc4)nn23)c1 | binding, competition with immobilised ligand | 5 µM | 93%
c1cnn2ncc(-c3ccnc(N4CCC45COC5)n3)c2c1 | binding | 1 µM | 100%
Cc1nc(Cc2cccc(C(F)(F)F)c2)sc1-c1ccc(C(N)=O)nc1 | cell-free assay, competition with immobilised ligand | 1 µM | 82%
F[C@@H]1CCN(c2nccc(-c3cnn4ncccc34)n2)C1 | binding | 1 µM | 100%
N#CC1(c2ccccn2)CCN(Cc2cc(C(=O)N3CCCC3)c(=O)n3ccccc23)CC1 | cell-free assay, competition with immobilised ligand | 1 µM | 100%
O=C(c1ccc(Nc2nccc(-c3cc4ccccc4s3)n2)cc1)N1CCC(N2CCCC2)CC1 | binding, competition with immobilised ligand | 1 µM | 15%
CN(C)c1nccc(-c2cnn3ncccc23)n1 | binding | 1 µM | 100%
CO[C@@H](C)c1c(Nc2ccc([C@H](N(C)C(=O)C3CCS(=O)(=O)CC3)C(F)(F)F)cc2)cnc2cc(Cl)nn12 | cell-free assay, competition with immobilised ligand | 1 µM | 92%
CN(C)c1ncc(F)c(-c2cnn3ncccc23)n1 | binding | 1 µM | 100%
COc1cnc(Nc2cccc(S(N)(=O)=O)c2)nc1N1CCN(c2ccccc2)C(=O)C1 | binding, competition with immobilised ligand | 1 µM | 100%
O=C(N1CCS(=O)(=O)CC1)N1C[C@H](c2ccc(OC(F)(F)F)cc2)C[C@H](c2nc(C3CC3)no2)C1 | cell-free assay, competition with immobilised ligand | 1 µM | 100%
O=C(NCC1CCOCC1)c1n[nH]cc1NC(=O)c1c(F)cccc1F | binding, competition with immobilised ligand | 1 µM | 100%
O=C(c1ccc(Nc2ncc(Cl)c(-c3ccc(Cl)s3)n2)cc1)N1CCC(N2CCCC2)CC1 | binding, competition with immobilised ligand | 1 µM | 29%
c1cncc(-c2cccc(Nc3nccc(NC4CCCCC4)n3)c2)c1 | binding, competition with immobilised ligand | 10 µM | 100%
C[C@@H]1CCN(c2nccc(-c3cnn4ncccc34)n2)C1 | binding | 1 µM | 100%
C=CC(=O)N1CCC(C(=O)NCC(=O)N2CCN(c3nc(-c4cnc(N)nc4C(F)F)nc(N4CCOCC4)n3)CC2)CC1 | binding, competition with immobilised ligand | 1 µM | 100%
O=C(NCCCN1CCOCC1)c1ccc(Nc2nccc(-c3cc4ccccc4s3)n2)cc1 | binding, competition with immobilised ligand | 1 µM | 64%
O=C(Nc1cccnn1)N1CCC(=Cc2cccc(Oc3ccc(C(F)(F)F)cn3)c2)CC1 | cell-free assay, competition with immobilised ligand | 1 µM | 100%
